These results are taken from ChEMBL document CHEMBL1138602, “Discovery of sodium 6-[(5-chloro-2-{[(4-chloro-2-fluorophenyl)methyl]oxy}phenyl)methyl]-2-pyridinecarboxylate (GSK269984A) an EP(1) receptor antagonist for the treatment of inflammatory pain” (Bioorg Med Chem Lett, 2009).

SMILES strings stand for the structures. Calls of active or inactive are those of the source. The rule behind the calls is not given here.

Data set [1] can be described thus: Oral bioavailability in Beagle dog at 3 mg/kg. The format is ADME, organism-based, Canis lupus familiaris. The following applies: in vivo. Summed up: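 Single oral dose of 3 mg/kg in 1% (w/v) methylcellulose vehicle. Rats were male Sprague-Dawley; dogs were beagle. Bioavailability (Fpo) determined.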
Data set [2] is described as follows: Half life in cynomolgus monkey at 1 mg/kg administered by intravenous infusion for 1 hr. The following applies: in vivo. The arrangement: dose 1 mg/kg, route intravenous. The data set is classed as ADME, organism-based, Macaca fascicularis. Summed up: (§1)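 Intravenous administration as a 1 h infusion of a 1 mg/kg dose. Rats were male Sprague-Dawley; dogs were beagle; monkeys were cynomolgus. Blood clearance, Vss and half-life determined.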

Data set [3] in a line: Lipophilicity, log D at pH 7.4. The format is physicochemical. The following applies: buffer.
Data set [4] deals with Hepatocyte. The experiment in a line: Intrinsic clearance in rat hepatocytes measured per gram of live. The format is ADME, cell-based, Liver. Summed up:
(§2)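 Intrinsic clearance in hepatocytes expressed as mL/min/g liver. Cell densities were 0.15–0.2 × 10^6 cells/mL or 0.54–0.7 × 10^6 cells/mL.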

The subject of the next data set is Rattus norvegicus. The experiment in a line: Antianalgesic activity against complete Freund's adjuvant-induced rat inflammatory pain in rat assessed as reversal of hypersensitivity at 10 mg/kg, po bid for 5 days measured on day 5 after 1 hr. The format is functional, organism-based. Also on record: dose 10 mg/kg.
Data set [5] in a line: Ratio of drug level in brain to blood in complete Freund's adjuvant induced rat inflammatory pain model at 3 mg/kg, po bid for 5 days measured after 1 hr on day 5.
A short description of data set [6]: Drug level in rat blood at 0.5 mg/kg/hr administered by infusion for 1 hrs. The data set is classed as ADME, organism-based. The following applies: intravenous, read-out: Drug uptake. Summed up: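 Rat given a 1 h infusion; blood and brain concentrations measured.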
The test system of data set [7] is Hepatocyte. The experiment in a line: Intrinsic clearance in human hepatocytes measured per gram of liver at 0.54 to 0.7 X 10^6 cells/ml cell density. The format is ADME, cell-based. Summed up: as §2
The nature of data set [8]: Oral bioavailability in cynomolgus monkey at 3 mg/kg. The format is ADME, organism-based, Macaca fascicularis. The following applies: in vivo.
A short description of data set [9]: Clearance in Sprague-Dawley rat blood at 1 mg/kg administered by intravenous infusion for 1 hr. The format is ADME, organism-based. Also on record: dose 1 mg/kg, route intravenous. Summed up:
as §1

Data set [10] in a line: Drug level in blood of complete Freund's adjuvant-induced rat inflammatory pain model at 3 mg/kg, po administered after 23 hrs of adjuvant challenge measured after 1 hr. The following applies: read-out: Drug uptake. Also on record: dose 3 mg/kg, route oral. The data set is classed as ADME, organism-based. Summed up:
(§3)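 CFA rat study: oral doses of 1, 3 or 10 mg/kg given 23 h after intraplantar adjuvant, samples 1 h post-dose. Blood values are the mean from seven animals. Brain values are the mean from three animals.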

Data set [11] can be described thus: Ratio of drug level in brain to blood of rat at 0.5 mg/kg/hr administered by infusion for 1 hrs. The following applies: brain and blood, intravenous.
The target of data set [12] is T1, Prostaglandin G/H synthase 2 (Homo sapiens, UniProt P35354).
T1 sequence (P35354 whole entry): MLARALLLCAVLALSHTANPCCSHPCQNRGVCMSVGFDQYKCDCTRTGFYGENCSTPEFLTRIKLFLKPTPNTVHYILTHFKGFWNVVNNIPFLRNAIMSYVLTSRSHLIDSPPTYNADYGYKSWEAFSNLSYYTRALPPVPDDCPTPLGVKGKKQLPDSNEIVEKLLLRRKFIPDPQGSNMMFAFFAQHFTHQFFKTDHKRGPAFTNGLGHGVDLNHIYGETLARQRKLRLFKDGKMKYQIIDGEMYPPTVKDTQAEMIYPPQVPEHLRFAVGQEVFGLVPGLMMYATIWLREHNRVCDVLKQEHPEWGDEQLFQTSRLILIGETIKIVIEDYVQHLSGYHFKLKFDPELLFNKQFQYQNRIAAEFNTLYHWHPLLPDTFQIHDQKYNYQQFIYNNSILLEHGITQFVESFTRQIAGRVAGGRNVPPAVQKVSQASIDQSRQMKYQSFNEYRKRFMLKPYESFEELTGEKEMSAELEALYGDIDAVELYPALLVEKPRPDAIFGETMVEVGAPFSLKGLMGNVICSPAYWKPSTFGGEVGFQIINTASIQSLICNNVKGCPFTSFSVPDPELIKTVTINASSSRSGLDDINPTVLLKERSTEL
The experiment in a line: Inhibition of COX2.

The target of data set [13] is T2, Prostaglandin E2 receptor EP1 subtype (Homo sapiens, UniProt P34995).
T2 sequence (P34995 whole entry): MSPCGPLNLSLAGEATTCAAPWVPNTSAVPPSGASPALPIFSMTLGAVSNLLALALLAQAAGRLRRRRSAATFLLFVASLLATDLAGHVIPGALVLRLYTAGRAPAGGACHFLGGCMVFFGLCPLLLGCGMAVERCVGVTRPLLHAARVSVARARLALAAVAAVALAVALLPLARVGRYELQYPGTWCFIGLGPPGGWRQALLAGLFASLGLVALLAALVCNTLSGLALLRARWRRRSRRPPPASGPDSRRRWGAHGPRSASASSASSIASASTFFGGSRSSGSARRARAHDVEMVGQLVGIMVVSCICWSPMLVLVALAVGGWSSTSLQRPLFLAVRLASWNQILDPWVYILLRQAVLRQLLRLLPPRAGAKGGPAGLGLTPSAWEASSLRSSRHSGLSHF
The experiment in a line: Antagonist activity at human recombinant EP1 receptor expressed in CHO cells assessed as inhibition of PGE2-mediated intracellular calcium mobilization by FLIPR method. The format is functional, cell-based. Summed up:
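CHO cells recombinantly overexpressing human EP1 receptor; antagonism measured as block of PGE2-mediated intracellular Ca2+ mobilization. Values are the mean of at least three experiments with standard deviations.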
Background: Calcium flux is commonly read through the fluorescence of an indicator in the cells.

For the next data set, the target named is Prostacyclin receptor (Homo sapiens, UniProt P43119). The experiment in a line: Inhibition of IP receptor.
Sequence of Prostacyclin receptor (P43119 whole entry): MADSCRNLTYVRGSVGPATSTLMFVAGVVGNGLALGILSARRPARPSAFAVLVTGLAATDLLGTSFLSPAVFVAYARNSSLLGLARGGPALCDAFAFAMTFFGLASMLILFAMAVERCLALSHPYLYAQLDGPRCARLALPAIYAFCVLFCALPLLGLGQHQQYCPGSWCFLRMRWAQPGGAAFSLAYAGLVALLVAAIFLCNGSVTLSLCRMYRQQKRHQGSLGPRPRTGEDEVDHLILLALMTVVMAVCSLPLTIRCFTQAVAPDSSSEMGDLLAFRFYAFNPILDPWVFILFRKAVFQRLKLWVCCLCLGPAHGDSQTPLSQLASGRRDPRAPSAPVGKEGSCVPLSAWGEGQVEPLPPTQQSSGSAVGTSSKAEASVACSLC
In data set [14] the target is Prostaglandin E2 receptor EP2 subtype (Homo sapiens, UniProt P43116). The experiment in a line: Inhibition of EP2 receptor.
Sequence of Prostaglandin E2 receptor EP2 subtype (P43116 whole entry): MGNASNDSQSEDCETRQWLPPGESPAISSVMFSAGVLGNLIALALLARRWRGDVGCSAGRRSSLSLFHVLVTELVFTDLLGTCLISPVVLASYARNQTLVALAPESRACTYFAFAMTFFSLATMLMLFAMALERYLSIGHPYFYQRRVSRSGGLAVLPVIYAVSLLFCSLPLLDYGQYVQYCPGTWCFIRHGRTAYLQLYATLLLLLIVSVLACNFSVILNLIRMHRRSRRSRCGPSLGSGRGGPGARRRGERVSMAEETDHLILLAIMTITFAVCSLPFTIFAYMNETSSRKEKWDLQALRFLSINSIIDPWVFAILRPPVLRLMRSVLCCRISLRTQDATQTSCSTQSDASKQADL
The nature of data set [15]: Intrinsic clearance in cynomolgus monkey hepatocytes measured per gram of liver at 0.54 to 0.7 X 10^6 cells/ml cell density. The format is ADME, cell-based, Macaca fascicularis, Hepatocyte. Summed up: as §2
Data set [16] can be described thus: Drug level in Landrace pig blood at 0.5 mg/kg/hr administered by infusion for 1 hrs. The data set is classed as ADME, organism-based, Sus scrofa. The following applies: intravenous, read-out: Drug uptake. Summed up:
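Landrace pig given a 1 h infusion; blood and brain concentrations measured in a single animal.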

For the next data set, the target named is T3, Cytochrome P450 1A2 (Homo sapiens, UniProt P05177).
T3 sequence (P05177 whole entry): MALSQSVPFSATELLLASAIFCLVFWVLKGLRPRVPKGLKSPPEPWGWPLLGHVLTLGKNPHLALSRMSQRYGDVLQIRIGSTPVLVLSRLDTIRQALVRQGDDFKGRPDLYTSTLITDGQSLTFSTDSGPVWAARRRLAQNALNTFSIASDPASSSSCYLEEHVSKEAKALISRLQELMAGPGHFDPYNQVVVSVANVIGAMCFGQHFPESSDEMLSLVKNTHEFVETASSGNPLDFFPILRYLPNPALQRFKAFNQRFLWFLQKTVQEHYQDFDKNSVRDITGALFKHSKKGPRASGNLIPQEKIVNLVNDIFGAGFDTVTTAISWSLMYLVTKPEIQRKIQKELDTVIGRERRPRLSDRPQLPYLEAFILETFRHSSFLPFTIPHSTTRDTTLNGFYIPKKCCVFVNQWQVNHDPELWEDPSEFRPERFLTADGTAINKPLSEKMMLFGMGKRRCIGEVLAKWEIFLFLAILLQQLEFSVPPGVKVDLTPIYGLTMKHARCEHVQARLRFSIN
The data set is described as follows: Inhibition of human CYP1A2. The data set is classed as ADME. Summed up: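 Inhibition of metabolism of fluorometric substrates (Cypex protocol); IC50 values are the mean of three experiments ± standard deviation.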

Data set [17] can be described thus: Drug level in brain of complete Freund's adjuvant-induced rat inflammatory pain model at 1 mg/kg, po administered after 23 hrs of adjuvant challenge measured after 1 hr. The arrangement: dose 1 mg/kg, route oral. The format is ADME, organism-based. The following applies: read-out: Drug uptake. Summed up:
as §3

By bioavailability is commonly meant dose-corrected exposure relative to a reference, in per cent. By half-life is commonly meant how long it takes for the measured level to halve. One may read the logD as the decadic logarithm of the distribution of all forms, ionised or not, between an organic phase and buffer at a given pH. In general, Kp refers to tissue or fluid exposure divided by exposure in the circulation. By IC50 is commonly meant the point on the concentration scale where inhibition reaches its midpoint. Broadly, the Ki is a dissociation constant, usually derived from enzyme kinetics or from competition with a known ligand. Turning to `O=C([O-])c1cccc(Cc2cc(Cl)ccc2OCc2ccc(Cl)cc2F)n1.[Na+]`, the bioavailability in data set [1] came to 39%; in data set [8], 7%. This compound showed a half-life in data set [2] of 36 min. For the same compound, the logD in data set [3] was determined as 2.1. In addition, the values for the clearance (in the data set with Hepatocyte [4]; in data set [9]) were 2.1 mL/min/g and 19 mL/min/kg, respectively. For the same compound, in the data set with Rattus norvegicus, the outcome was Active. Besides, the concentration ratio (Kp) at 1 hr in [5] is 0.34. Besides, the concentration at 1 h was found to be 1800 nM in data set [6], 415 nM in data set [10], 2300 nM in [16] and 60 nM in data set [17]. Moreover, the CL in the data set with Hepatocyte [7] is 0.7 mL/min/g; in data set [15], 2.7 mL/min/g. Besides, in data set [11], the Kp at 1 h came to 0.21. The IC50 in [12] is > 100 µM; at Prostacyclin receptor, > 1 µM; in [14], 1.58 µM; against Cytochrome P450 1A2, 20 µM. Also, the Ki in [13] was 0.00794 µM.
